Source: ChEMBL document CHEMBL3352173, “Optimization of pyrrolamide topoisomerase II inhibitors toward identification of an antibacterial clinical candidate (AZD5099)” (J Med Chem, 2014)
≈ marks a conversion by molar mass, not a printed value.

Assays:
[1] = Percentage unbound in human plasma; assay type: ADME, cell-free
DNA gyrase subunit B = DNA gyrase subunit B (Staphylococcus aureus, UniProt P0A0K8); test: Inhibition of ATPase activity of Staphylococcus aureus GyrB
How it was run: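 IC50 was determined against S. aureus GyrB in the routine screening assay. The enzyme concentration limits resolution below 10 nM.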

[2] = Ratio of MIC for methicillin, quinolone-resistant Staphylococcus aureus to fraction unbound in human plasma; assay type: ADME
[3] = Octanol-phosphate buffer distribution coefficient, log D of the compound at pH 7.4 by shake flask method; assay type: physicochemical
Haemophilus influenzae = test: Antimicrobial activity against Haemophilus influenzae by broth microdilution/CLSI method; assay type: functional; conditions: Haemophilus influenzae; read-out: MIC
Escherichia coli [4] = test: Antimicrobial activity against wild-type Escherichia coli Eco523 by broth microdilution/CLSI method; assay type: functional; conditions: Escherichia coli, Eco523; read-out: MIC
Moraxella catarrhalis = test: Antimicrobial activity against Moraxella catarrhalis by broth microdilution/CLSI method; assay type: functional; conditions: Moraxella catarrhalis; read-out: MIC
Escherichia coli [5] = test: Antimicrobial activity against Escherichia coli tolC- by broth microdilution/CLSI method; assay type: functional; conditions: Escherichia coli; read-out: MIC
Staphylococcus aureus [6] = test: Antimicrobial activity against methicillin-sensitive Staphylococcus aureus by broth microdilution/CLSI method; assay type: functional; conditions: Staphylococcus aureus; read-out: MIC
Streptococcus pneumoniae = test: Antibacterial activity against Streptococcus pneumoniae by broth microdilution/CLSI method; assay type: functional; conditions: Streptococcus pneumoniae; read-out: MIC
[7] = Solubility of the compound; assay type: physicochemical
Staphylococcus aureus [8] = test: Antimicrobial activity against methicillin, quinolone-resistant Staphylococcus aureus by broth microdilution/CLSI method; assay type: functional; conditions: Staphylococcus aureus; read-out: MIC
Streptococcus pyogenes = test: Antimicrobial activity against Streptococcus pyogenes by broth microdilution/CLSI method; assay type: functional

Chain of DNA gyrase subunit B (P0A0K8 whole entry): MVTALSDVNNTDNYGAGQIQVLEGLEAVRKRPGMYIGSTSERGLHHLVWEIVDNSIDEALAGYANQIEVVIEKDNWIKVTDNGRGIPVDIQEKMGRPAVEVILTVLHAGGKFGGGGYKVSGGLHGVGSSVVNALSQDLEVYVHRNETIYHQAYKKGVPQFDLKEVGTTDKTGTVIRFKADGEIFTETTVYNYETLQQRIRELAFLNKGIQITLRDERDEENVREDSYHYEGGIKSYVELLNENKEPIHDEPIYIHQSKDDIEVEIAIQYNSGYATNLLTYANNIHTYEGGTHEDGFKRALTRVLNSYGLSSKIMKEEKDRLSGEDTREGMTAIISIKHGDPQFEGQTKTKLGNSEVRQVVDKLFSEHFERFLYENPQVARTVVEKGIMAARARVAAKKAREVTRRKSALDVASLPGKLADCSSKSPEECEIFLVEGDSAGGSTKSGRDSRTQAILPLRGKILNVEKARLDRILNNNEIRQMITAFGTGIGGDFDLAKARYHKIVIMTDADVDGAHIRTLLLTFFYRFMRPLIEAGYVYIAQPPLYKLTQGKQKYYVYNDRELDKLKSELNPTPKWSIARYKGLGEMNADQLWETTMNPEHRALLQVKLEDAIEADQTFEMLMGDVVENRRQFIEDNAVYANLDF

SMILES	fraction unbound [1]	IC50 (DNA gyrase subunit B)	Ratio [2]	logD [3]	MIC (Haemophilus influenzae)	MIC (Escherichia coli [4])	MIC (Moraxella catarrhalis)	MIC (Escherichia coli [5])	MIC (Staphylococcus aureus [6])	MIC (Streptococcus pneumoniae)	solubility [7]	MIC (Staphylococcus aureus [8])	MIC (Streptococcus pyogenes)
CO[C@H]1CN(c2nc(CO)c(C(=O)O)s2)CC[C@H]1NC(=O)c1[nH]c(C)c(Cl)c1Cl (racemic)	0.029	< 0.01 µM	17	-0.27	8 µg/mL (≈ 17.3 µM)	> 8 µg/mL	1 µg/mL (≈ 2.16 µM)	1 µg/mL (≈ 2.16 µM)	> 8 µg/mL	2 µg/mL (≈ 4.32 µM)			
CO[C@H]1CO[C@]2(CN(c3ncc(C(=O)O)s3)CC[C@H]2NC(=O)c2[nH]c(C)c(Cl)c2Cl)OC1 (relative stereo)	0.053	< 0.01 µM		-0.18	1 µg/mL (≈ 1.98 µM)	> 64 µg/mL	0.13 µg/mL (≈ 0.257 µM)	1 µg/mL (≈ 1.98 µM)	4 µg/mL (≈ 7.91 µM)	0.063 µg/mL (≈ 0.125 µM)	> 1000 µM	4 µg/mL (≈ 7.91 µM)	0.063 µg/mL (≈ 0.125 µM)
CS[C@H]1CN(c2ncc(C(=O)O)s2)CC[C@H]1NC(=O)c1[nH]c(C)c(Cl)c1Cl (racemic)	0.015	< 0.01 µM		0.72	0.13 µg/mL (≈ 0.289 µM)	> 8 µg/mL	< 0.008 µg/mL	0.25 µg/mL (≈ 0.556 µM)	0.13 µg/mL (≈ 0.289 µM)	0.016 µg/mL (≈ 0.0356 µM)	> 1000 µM	0.25 µg/mL (≈ 0.556 µM)	0.016 µg/mL (≈ 0.0356 µM)
CO[C@H]1CO[C@@]2(CN(c3ncc(C(=O)O)s3)CC[C@H]2NC(=O)c2[nH]c(C)c(Cl)c2Cl)OC1 (relative stereo)	0.053	< 0.01 µM		0.15	2 µg/mL (≈ 3.96 µM)	> 64 µg/mL	1 µg/mL (≈ 1.98 µM)	1 µg/mL (≈ 1.98 µM)	4 µg/mL (≈ 7.91 µM)	0.063 µg/mL (≈ 0.125 µM)	> 1000 µM	8 µg/mL (≈ 15.8 µM)	0.063 µg/mL (≈ 0.125 µM)
Cc1[nH]c(C(=O)N[C@@H]2CCN(c3ncc(C(=O)O)s3)CC23OCCO3)c(Cl)c1Cl	0.075	0.015 µM		-0.39	32 µg/mL (≈ 69.4 µM)	> 64 µg/mL	1 µg/mL (≈ 2.17 µM)	1 µg/mL (≈ 2.17 µM)	32 µg/mL (≈ 69.4 µM)	2 µg/mL (≈ 4.34 µM)	> 1000 µM	64 µg/mL (≈ 139 µM)	2 µg/mL (≈ 4.34 µM)
Cc1[nH]c(C(=O)N[C@@H]2CCN(c3ncc(C(=O)O)s3)CC23OCC2(CC2)CO3)c(Cl)c1Cl	0.012	< 0.01 µM		0.88	0.13 µg/mL (≈ 0.259 µM)	> 64 µg/mL	< 0.063 µg/mL	1 µg/mL (≈ 1.99 µM)	0.5 µg/mL (≈ 0.997 µM)	< 0.063 µg/mL	> 1000 µM	0.5 µg/mL (≈ 0.997 µM)	< 0.063 µg/mL
CO[C@H]1CN(c2nc(C(=O)O)c(C(N)=O)s2)CC[C@H]1NC(=O)c1[nH]c(C)c(Cl)c1Cl (racemic)	0.005	< 0.01 µM	160	-0.63	> 8 µg/mL	> 8 µg/mL	2 µg/mL (≈ 4.2 µM)	1 µg/mL (≈ 2.1 µM)	> 8 µg/mL	1 µg/mL (≈ 2.1 µM)			
Cc1[nH]c(C(=O)N[C@@H]2CCN(c3ncc(C(=O)O)s3)CC23OCCCO3)c(Cl)c1Cl	0.03	< 0.01 µM		0.4	1 µg/mL (≈ 2.1 µM)	> 64 µg/mL	0.13 µg/mL (≈ 0.273 µM)	1 µg/mL (≈ 2.1 µM)	2 µg/mL (≈ 4.21 µM)	0.063 µg/mL (≈ 0.133 µM)	> 1000 µM	4 µg/mL (≈ 8.41 µM)	0.063 µg/mL (≈ 0.133 µM)
C=C1COC2(CN(c3ncc(C(=O)O)s3)CC[C@H]2NC(=O)c2[nH]c(C)c(Cl)c2Cl)OC1	0.006	< 0.01 µM		0.82	2 µg/mL (≈ 4.1 µM)	> 64 µg/mL	< 0.063 µg/mL	0.5 µg/mL (≈ 1.03 µM)	1 µg/mL (≈ 2.05 µM)	< 0.063 µg/mL	> 1000 µM	2 µg/mL (≈ 4.1 µM)	< 0.063 µg/mL
C#CCO[C@H]1CN(c2ncc(C(=O)O)s2)CC[C@H]1NC(=O)c1[nH]c(C)c(Cl)c1Cl	0.03	< 0.01 µM		0.44	0.13 µg/mL (≈ 0.284 µM)	> 8 µg/mL	0.016 µg/mL (≈ 0.035 µM)	0.13 µg/mL (≈ 0.284 µM)	0.25 µg/mL (≈ 0.547 µM)	0.016 µg/mL (≈ 0.035 µM)	> 1000 µM	0.25 µg/mL (≈ 0.547 µM)	0.016 µg/mL (≈ 0.035 µM)
Cc1[nH]c(C(=O)N[C@@H]2CCN(c3ncc(C(=O)O)s3)C[C@@H]2N=[N+]=[N-])c(Cl)c1Cl (racemic)	0.038	< 0.01 µM		0.53	< 0.063 µg/mL	32 µg/mL (≈ 72 µM)	< 0.063 µg/mL	< 0.063 µg/mL	0.13 µg/mL (≈ 0.293 µM)	< 0.063 µg/mL	> 1000 µM	0.25 µg/mL (≈ 0.563 µM)	< 0.063 µg/mL
COC1(OC)CN(c2ncc(C(=O)O)s2)CC[C@H]1NC(=O)c1[nH]c(C)c(Cl)c1Cl	0.018	0.014 µM		0.24	1 µg/mL (≈ 2.16 µM)	> 64 µg/mL	0.5 µg/mL (≈ 1.08 µM)	0.5 µg/mL (≈ 1.08 µM)	2 µg/mL (≈ 4.32 µM)	0.13 µg/mL (≈ 0.281 µM)	> 1000 µM	2 µg/mL (≈ 4.32 µM)	0.25 µg/mL (≈ 0.54 µM)
Cc1[nH]c(C(=O)N[C@@H]2CCN(c3ncc(C(=O)O)s3)CC23OCC(C)(C)CO3)c(Cl)c1Cl	0.02	< 0.01 µM		1.07	0.25 µg/mL (≈ 0.497 µM)	> 64 µg/mL	< 0.063 µg/mL	1 µg/mL (≈ 1.99 µM)	0.5 µg/mL (≈ 0.993 µM)	< 0.063 µg/mL	> 1000 µM	0.5 µg/mL (≈ 0.993 µM)	< 0.063 µg/mL
